# Source: ChEMBL document CHEMBL4811254, “Beyond Basicity: Discovery of Nonbasic DENV-2 Protease Inhibitors with Potent Activity in Cell Culture” (J Med Chem, 2021)
# pEC50: −log10 of the molar value. The source made the active and inactive calls. The rule behind the calls is not given here.
# Key:
# Trypsin (Homo sapiens) = Trypsin (Homo sapiens) (UniProt P07477+P07478+P35030); experiment: Inhibition of trypsin (unknown origin) using Boc-Val-Pro-Arg-AMC as substrate at 50 uM preincubated with enzyme for 15 mins followed by substrate addition and measured for 15 mins by fluorimetric assay; assay type: protein assay; conditions: time 30.0 min
# [1] = Cytotoxicity against human HeLa cells assessed as reduction in cell viability incubated for 24 hrs by CellTiter-Blue assay; assay type: cell-based
# How it was run: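 Viability by CellTiter-Blue in HeLa or Huh-7 cells exposed to compound dilutions. Plates run in parallel with the reporter assay (HeLa) or the virus titer assay (Huh-7).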
# [2] = target: Genome polyprotein (dengue virus type 2) (UniProt P29990); experiment: Inhibition of NS2B-NS3 protease in DENV2proHeLa system assessed as inhibition of luciferase signal at 12.5 uM incubated for 24 hrs by luciferase reporter gene assay; assay type: cell-based; conditions: HeLa
# How it was run: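 Stable DENV2proHeLa cells seeded at 2 × 10⁴/well and dosed immediately, then incubated 24 h at 37 °C. Cells lysed 15 min at room temperature. Luciferase read with coelenterazine (2.75 μM in PBS) injection, luminescence 5 s. Triplicates; percent inhibition calculated relative to untreated control; background from cell-free wells.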
# [3] = target: Prothrombin (Homo sapiens) (UniProt P00734); experiment: Inhibition of thrombin in human plasma using Boc-Val-Pro-Arg-AMC as substrate at 25 uM preincubated with enzyme for 15 mins followed by substrate addition and measured for 15 mins by fluorimetric assay; assay type: cell-free; conditions: time 30.0 min
# Genome polyprotein = Genome polyprotein (dengue virus type 2, UniProt P29990); experiment: Inhibition of NS2B-NS3 protease in DENV2proHeLa system assessed as inhibition of luciferase signal incubated for 24 hrs by luciferase reporter gene assay; assay type: cell-based, HeLa
# How it was run: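 HeLa cells stably carrying the reporter system, 2 × 10⁴ per well, given inhibitor at seeding and held 24 h at 37 °C. Cells lysed 15 min at room temperature. Luciferase read for 5 s after injecting coelenterazine (2.75 μM in PBS). Triplicate wells per concentration; percent inhibition taken against untreated cells. EC50/EC90 from 4-parameter dose-response fit, background from cell-free wells subtracted.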
Structure (SMILES),inhibition (Trypsin (Homo sapiens)),CC50 at 24 h [1] [µM],inhibition [2] [%],inhibition [3],pEC50 (Genome polyprotein)
CCCCCC(=O)N[C@H](C(=O)NCc1ccc(Cl)cc1)c1ccc(OCc2ccccc2)cc1,inactive,> 50,14,inactive,
Cc1ccc(C)c(OCCCC(C)(C)C(=O)N[C@H](C(=O)Nc2cccc(C(N)=O)c2)c2ccc(OCc3ccccc3)cc2)c1,inactive,> 25,82,inactive,5.77
NC(=O)c1ccc(CNC(=O)[C@@H](NCc2ccccc2)c2ccc(OCc3ccccc3)cc2)cc1,inactive,> 50,36,inactive,
CCCCCC(=O)N[C@@H](Cc1ccccc1)C(=O)NCc1ccc(C(N)=O)cc1,inactive,> 50,< 10,inactive,
NC(=O)c1ccc(CNC(=O)[C@@H](NC(=O)CCc2ccccc2)c2ccc(OCc3ccccc3)cc2)cc1,inactive,> 50,57,inactive,4.92
CCCCCC(=O)N[C@H](C(=O)Nc1ccccc1C(N)=O)c1ccc(OCc2ccccc2)cc1,inactive,> 50,13,inactive,
CCCCCC(=O)N[C@H](C(=O)Nc1ccc(C(N)=O)cc1)c1ccc(OCc2ccccc2)cc1,inactive,> 12.5,58,inactive,5.15
CCCCCC(=O)N[C@H](C(=O)NCc1ccc(C(N)=O)cc1)c1ccc(OCc2ccc(C(F)(F)F)cc2)cc1,inactive,> 100,53,inactive,5.01
CCCC(O)C(=O)N[C@H](C(=O)NCc1ccc(C(N)=O)cc1)c1ccc(OCc2ccccc2)cc1 (some centres not stated),inactive,> 50,< 10,inactive,
CCCCCC(=O)N[C@@H](C(=O)NCc1ccc(C(N)=O)cc1)c1ccc(OCc2ccccc2)cc1,inactive,> 50,35,inactive,
CCCCCC(=O)N[C@H](C(=O)NCCc1ccccc1)c1ccc(OCc2ccccc2)cc1,inactive,< 12.5,,inactive,
NC(=O)c1cccc(NC(=O)[C@@H](NC(=O)c2ccc(Oc3ccccc3)cc2)c2ccc(Oc3ccccc3)cc2)c1,inactive,> 50,73,inactive,5.54
CCCCCC(=O)N[C@H](C(=O)NCC1CCC(C(N)=O)CC1)c1ccc(OCc2ccccc2)cc1 (some centres not stated),inactive,> 50,29,inactive,
NCc1ccc(C(=O)N[C@H](C(=O)NCc2ccc(C(N)=O)cc2)c2ccc(OCc3ccccc3)cc2)cc1,inactive,> 50,24,inactive,4.54
NC(=O)c1cccc(NC(=O)[C@@H](NC(=O)c2cccc(C(=O)N3CCOCC3)c2)c2ccc(OCc3ccccc3)cc2)c1,inactive,> 100,35,inactive,4.64
CCCCCC(=O)N[C@H](C(=O)NCc1ccc(C(N)=O)cc1)c1ccccc1,inactive,> 50,15,inactive,
NC(=O)c1ccc(CNC(=O)[C@@H](NC(=O)c2cccs2)c2ccc(OCc3ccccc3)cc2)cc1,inactive,> 50,72,inactive,5.08
CCCCCC(=O)N[C@H](C(=O)NCc1ccc(NC(N)=O)cc1)c1ccc(OCc2ccccc2)cc1,inactive,,,inactive,
CCCCCC(=O)N[C@H](C(=O)NCc1ccc(NC(C)=O)cc1)c1ccc(OCc2ccccc2)cc1,inactive,> 100,55,inactive,4.85
CCCCC(=O)N[C@H](C(=O)NCc1ccc(C(N)=O)cc1)c1ccc(OCc2ccccc2)cc1,inactive,> 100,38,inactive,4.85
NC(=O)c1cccc(NC(=O)[C@@H](NC(=O)c2ccc(C(=O)N3CCOCC3)cc2)c2ccc(OCc3ccccc3)cc2)c1,inactive,> 100,40,inactive,4.82

Structure (SMILES),inhibition (Trypsin (Homo sapiens)),CC50 at 24 h [1] [µM],inhibition [2] [%],inhibition [3],pEC50 (Genome polyprotein)
NC(=O)c1ccc(CNC(=O)[C@@H](NC(=O)/C=C/c2ccccc2)c2ccc(OCc3ccccc3)cc2)cc1,inactive,> 50,34,inactive,
NC(=O)c1cccc(NC(=O)[C@@H](NC(=O)c2ccc3ccccc3c2)c2ccc(OCc3ccccc3)cc2)c1,inactive,> 100,71,inactive,5.35
CCCCCC(=O)N[C@H](C(=O)NCc1ccc(C(=O)NO)cc1)c1ccc(OCc2ccccc2)cc1,inactive,> 50,40,inactive,
CCCCCC(=O)N[C@H](C(=O)NCc1ccc(C(N)=O)cc1)c1ccc(O)cc1,inactive,> 100,< 10,inactive,
CCCCCC(=O)N[C@H](C(=O)NCc1ccc(C(=O)O)cc1)c1ccc(OCc2ccccc2)cc1,inactive,> 50,14,inactive,
NCCCCCC(=O)N[C@H](C(=O)NCc1ccc(C(N)=O)cc1)c1ccc(OCc2ccccc2)cc1,inactive,> 50,14,inactive,
NC(=O)c1ccc(CNC(=O)[C@@H](N)c2ccc(OCc3ccccc3)cc2)cc1,inactive,> 50,33,inactive,
COCCOCC(=O)N[C@H](C(=O)NCc1ccc(C(N)=O)cc1)c1ccc(OCc2ccccc2)cc1,inactive,> 50,27,inactive,
Cc1ccc(C(=O)c2cc(O)c(O)c([N+](=O)[O-])c2)cc1 [TOLCAPONE],,> 25,59,,5.15
CCCCCC(=O)N[C@H](C(=O)Nc1ccc(S(N)(=O)=O)cc1)c1ccc(OCc2ccccc2)cc1,inactive,> 50,< 10,inactive,
CCCCCC(=O)N[C@H](C(=O)Nc1ccc(CC(N)=O)cc1)c1ccc(OCc2ccccc2)cc1,inactive,> 50,47,inactive,
CC(C)CCOc1ccc(C(=O)N[C@H](C(=O)Nc2cccc(C(N)=O)c2)c2ccc(OCc3ccccc3)cc2)cc1,inactive,> 50,49,inactive,
NC(=O)c1ccc(CNC(=O)[C@@H](NC(=O)C2CCC2)c2ccc(OCc3ccccc3)cc2)cc1,inactive,> 50,45,inactive,
CCCCCC(=O)N[C@H](C(=O)NCc1cccc(OC)c1)c1ccc(OCc2ccccc2)cc1,inactive,> 50,< 10,inactive,
NC(=O)c1cccc(NC(=O)[C@@H](NC(=O)C2CCN(c3ccccc3)CC2)c2ccc(OCc3ccccc3)cc2)c1,inactive,> 50,46,inactive,
CCCCCC(=O)N[C@H](C(=O)N1CCC(C(N)=O)CC1)c1ccc(OCc2ccccc2)cc1,inactive,> 50,28,inactive,
CCCCCC(=O)N[C@H](C(=O)NCc1ccccc1)c1ccc(OCc2ccccc2)cc1,inactive,> 50,< 10,inactive,
CCCCCC(=O)N[C@@H](C(=O)NCc1ccc(C(N)=O)cc1)c1ccc(OCc2ccc(C(F)(F)F)cc2)cc1,inactive,> 50,42,inactive,
CCCCCC(=O)N[C@H](C(=O)Nc1ccc(OC)cc1)c1ccc(OCc2ccccc2)cc1,inactive,> 25,10,inactive,
CCCCCC(=O)N[C@H](C(=O)NCc1ccc(C(N)=O)cc1)c1ccc(C(F)(F)F)cc1,inactive,> 50,31,inactive,
